The assay concerns the target T1, OR5M3 (Homo sapiens) (UniProt Q8NGP4).
T1 sequence (whole entry): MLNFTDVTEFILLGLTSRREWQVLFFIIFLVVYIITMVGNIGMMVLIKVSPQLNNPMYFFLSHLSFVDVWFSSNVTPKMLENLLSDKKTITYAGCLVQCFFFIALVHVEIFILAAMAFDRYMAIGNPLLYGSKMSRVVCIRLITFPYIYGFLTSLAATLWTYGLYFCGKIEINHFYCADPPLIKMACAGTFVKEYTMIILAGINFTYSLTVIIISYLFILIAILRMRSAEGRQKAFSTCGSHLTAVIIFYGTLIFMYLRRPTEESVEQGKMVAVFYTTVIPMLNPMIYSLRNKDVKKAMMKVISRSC
The conditions noted are these: stereoisomer not certain. The gist of the method:
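Values were gathered from published papers (main text and supplementary material), with extra details requested from the original authors when needed, and checked for typos and inconsistencies. Each receptor–molecule pair is called responsive (active) if the original authors judged the measured signal statistically different from baseline, and non-responsive (inactive) otherwise. Assay methods varied by source, often transient mammalian cell-line luciferase assays. Recorded details include cell line, G-protein, co-transfected protein and tags.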
Take `COC(=O)C=Cc1ccccc1`: the “odorant receptor agonist call” value was “inactive”.

For `CCCC(O)CC(=O)OCC` (centres undefined), the “odorant receptor agonist call” value was “inactive”.

For `CCC=O`, the “odorant receptor agonist call” value is “inactive”.

For the compound `CC(C)c1ccc(C=O)cc1`, the “odorant receptor agonist call” value was “inactive”. On to `CCC(C)CO` (centres undefined), for which the “odorant receptor agonist call” value is “inactive”.

For `CCCCCC=CCCC=O`, the “odorant receptor agonist call” value is “inactive”. The value for `CCC(=O)C(C)S` (centres undefined) was “inactive”; that for `CCCCCC(=O)OCC` was “inactive”; that for `C=C(C)c1ccc(C)cc1` was “inactive”.

As for `CC=CC(=O)C1=C(C)CCCC1(C)C`, the “odorant receptor agonist call” value is “inactive”. The value for `CCCCC1CCC(=O)O1` (centres undefined) was “inactive”; that for `COC1=C(C)OC(C)C1=O` (centres undefined) was “inactive”; that for `CC1=CCC(C(C)(C)S)CC1` (centres undefined) was “inactive”. For `CCOC(=O)c1ccccc1`, the “odorant receptor agonist call” value is “inactive”. The value for `CSCCC=O` was “inactive”; that for `Cc1cccc(O)c1` was “inactive”; that for `CCC=CCCC=CC=O` was “inactive”.

Take `CCCc1ccc(O)c(OC)c1`: the “odorant receptor agonist call” value was “inactive”.

On to `CC(=O)O`, for which the “odorant receptor agonist call” value is “inactive”. The value for `CCC=CCCOC(C)=O` was “inactive”; that for `SCc1cccs1` was “inactive”. The value for `CCCCCCCC1CCCC(=O)O1` (centres undefined) was “inactive”. The value for `C=CC(=O)CCCCC` was “inactive”; that for `CC(C)CC=O` was “inactive”; that for `CC=CC(=O)C(C)CC` (centres undefined) was “inactive”. Take `CCCCCCCC(=O)OCC`: the “odorant receptor agonist call” value was “inactive”. The value for `C=C1CCC2(C(C)C)CC12` (centres undefined) was “inactive”.

For `CC(C)=CC1CC(C)CCO1` (centres undefined), the “odorant receptor agonist call” value is “inactive”. The value for `OCC=Cc1ccccc1` was “inactive”; that for `CSC` was “inactive”; that for `CC(=O)C=CC1=C(C)CCCC1(C)C` was “inactive”. The value for `CC1=CCC2CC1C2(C)C` (centres undefined) was “inactive”. The value for `CCO` was “inactive”. On to `CCCSSSC`, for which the “odorant receptor agonist call” value is “inactive”. The result for `CC(=O)OCC=Cc1ccccc1` reads “inactive”; that for `OCCc1ccccc1`, “inactive”; that for `CC(=O)C(C)O` (centres undefined), “inactive”. The result for `C=Cc1ccc(O)cc1` reads “inactive”. The value for `CSCCCO` was “inactive”.

For the origin of these results see the M2OR odorant receptor database.
